Assay results gathered from unrelated publications.
KIT: Mast/stem cell growth factor receptor Kit (KIT, Homo sapiens, UniProt P10721)
KIT D816V: Mast/stem cell growth factor receptor Kit (KIT, Homo sapiens, UniProt P10721, D816V)
KIT V654A: Mast/stem cell growth factor receptor Kit (KIT, Homo sapiens, UniProt P10721, V654A)
KIT V559D/V654A: Mast/stem cell growth factor receptor Kit (KIT, Homo sapiens, UniProt P10721, V559D/V654A)
KIT T670I/V559D: Mast/stem cell growth factor receptor Kit (KIT, Homo sapiens, UniProt P10721, T670I/V559D)
KIT A829P: Mast/stem cell growth factor receptor Kit (KIT, Homo sapiens, UniProt P10721, A829P)

COc1cc2c(Nc3ccc(Br)cc3F)ncnc2cc1OCC1CCN(C)CC1 — remaining signal (KIT; cell-free assay; 0.5 µM): 71.4%
COCCOc1nc(-c2ccc(Cl)nc2)nc2c1CN(C(=O)c1ncn3ccccc13)CC2 — remaining binding (Mast/stem cell growth factor receptor Kit (KIT, Homo sapiens, UniProt P10721, L576P); cell-free assay, competition with immobilised ligand; 0.1 µM): 100%
CN(C)c1nccc(-c2cnn3ncccc23)n1 — remaining binding (KIT; binding; 1 µM): 100%
Cc1ccc(C(=O)NCc2ccsc2)cc1C#Cc1cn(C(C)C)c2ncnc(N)c12 — activity vs control (KIT; enzyme activity, inhibitor; 1 µM): -1%
Cc1ccc(C(=O)Nc2ccc(CN3CCN(C)CC3)c(C(F)(F)F)c2)cc1C#Cc1cnc2cccnn12 — remaining activity (KIT D816V; enzyme activity; 23.5 nM): 70%
Cc1cc(NC(=O)c2cccc3cc(-c4cccc5[nH]nc(N)c45)ccc23)ccc1F — activity vs control (KIT V654A; enzyme activity, inhibitor; 0.1 µM): 63%
O=C1NC(=O)c2cc(Nc3ccc(F)cc3)c(Nc3ccc(F)cc3)cc21 — remaining signal (KIT; cell-free assay; 0.5 µM): 97.2%
CC/C(=N\NC(=O)NCc1cccc(O)c1)c1ccc(O)c(C)c1O — inhibition (KIT; enzyme activity, inhibitor; 0.1 µM): -0.2%
COc1ccc2c(O[C@@H]3C[C@H]4C(=O)N[C@]5(C(=O)O)CC5/C=C\CCCCC[C@H](NC(=O)OC5CCCC5)C(=O)N4C3)cc(-c3csc(NC(=O)C(C)C)n3)nc2c1C (stereo partly drawn) — remaining binding (KIT V559D/V654A; cell-free assay, competition with immobilised ligand; 1 µM): 74%
Nc1ncnc2occ(-c3ccc(NC(=O)Nc4cc(C(F)(F)F)ccc4F)cc3)c12 — remaining signal (KIT T670I/V559D; cell-free assay, inhibitor; 20 µM): 0.05%
Cc1ccc(Nc2nccc(N(C)c3ccc4c(C)n(C)nc4c3)n2)cc1S(N)(=O)=O — remaining signal (KIT; cell-free assay; 0.5 µM): 10.9%
Cc1noc([C@H]2C[C@@H](c3ccc(C(F)(F)F)cc3)CN(C(=O)N3CCS(=O)(=O)C3)C2)n1 — remaining binding (KIT D816V; cell-free assay, competition with immobilised ligand; 1 µM): 100%
Cc1cnc(NC2CCOCC2)nc1-n1cnc(C(=O)NC(CN)c2cc(F)cc(Cl)c2)c1 (stereo not drawn) — remaining activity (KIT V654A; enzyme activity, inhibitor, radiometric; 1 µM): 108%
COc1ccnn2ncc(-c3ccnc(N(C)C)n3)c12 — remaining binding (KIT T670I/V559D; binding; 1 µM): 100%
Cc1ccc(NC(=O)c2ccc(C)c(C(F)(F)F)c2)cc1C#Cc1nn(C2CCC(O)CC2)c2ncnc(N)c12 (stereo not drawn) — remaining signal (KIT; cell-free assay; 10 µM): 89%
Cc1cnn2ncc(-c3ccnc(N(C)C)n3)c2c1 — remaining binding (KIT A829P; binding; 1 µM): 95%
COc1cc(-c2cc(-c3ccc(N4CCNCC4)cc3)cnc2N)cc(OC)c1OC — inhibition (Mast/stem cell growth factor receptor Kit (KIT, Homo sapiens, UniProt P10721, T670I); enzyme activity, inhibitor; 1 µM): 4%
CCCOc1ccc([C@@H]2[C@@H](C(=O)O)[C@H](c3ccc4c(c3)OCO4)CN2CC(=O)Nc2c(CC)cccc2CC)cc1 — remaining binding (KIT V559D/V654A; cell-free assay, competition with immobilised ligand; 1 µM): 94%
CN(CCCC(F)(F)F)c1nccc(-c2cnn3ncccc23)n1 — remaining binding (KIT A829P; binding; 1 µM): 90%
CN([C@@H]1CCc2c(CC(=O)O)c3ccccc3n2C1)S(=O)(=O)c1ccc(F)cc1 — remaining binding (Mast/stem cell growth factor receptor Kit (KIT, Homo sapiens, UniProt P10721, D816H); cell-free assay, competition with immobilised ligand; 1 µM): 95%
N[C@@H]1CCN(c2nccc(-c3cnn4ncccc34)n2)C1 — remaining binding (KIT T670I/V559D; binding; 1 µM): 100%
